Active and inactive are the calls of the source. No cut-off for these calls is given here.
Experiments:
[1] = tested on: Plasmodium falciparum; experiment: Antimalarial activity against chloroquine-resistant Plasmodium falciparum W2; type: functional, organism-based
[2] = tested on: MCF7; experiment: Antiproliferative activity against human MCF7 cells after 48 hrs by SRB assay; type: functional, cell-based
How it was run: (§1)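 NCI one-dose primary prescreen in a three-line panel (MCF-7 breast, NCI-H460 non-small cell lung, SF-268 CNS). Cytotoxicity was judged against untreated control cells. Antiproliferative activity in this prescreen is required before testing in the 60-cell-line panel.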

[3] = tested on: NCI-H460; experiment: Antiproliferative activity against human NCI-H460 cells after 48 hrs by SRB assay; type: functional, cell-based; how it was run: as §1
[4] = tested on: SF-268; experiment: Antiproliferative activity against human SF268 cells after 48 hrs by SRB assay; type: functional, cell-based; how it was run: as §1
[5] = tested on: Mycobacterium tuberculosis; experiment: Antimycobacterial activity against Mycobacterium tuberculosis at 6.25 ug/ml by Alamar blue assay; type: functional
How it was run: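 Single-concentration screen at 6.25 µg/mL against *M. tuberculosis* growth, read out as percent inhibition.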

[6] = tested on: Hepatitis B virus; experiment: Antiviral activity against HBV in human HepG2(2.2.15) cells at 30 mM; type: functional, organism-based

SMILES	IC50 [1] [µM]	Activity [2]	Activity [3]	Activity [4]	inhibition at 6.25 µg/mL [5] [%]	Activity [6]
CC(C)=C1C(=O)C[C@@]2(C)C[C@H]3O[C@]3(C)CC[C@@H]3O[C@@]3(C)CC[C@H]12	37.7	inactive	inactive	inactive		
CC(C)=C1C(=O)C[C@@]2(C)C/C=C(\C)CC/C=C(\C)CC[C@H]12 [DOLABELLANE]	45.5	inactive	inactive		≤ 50	inactive
CC(=O)O[C@H]1C/C(C)=C/C[C@]2(C)CC(=O)C(=C(C)C)[C@H]2CC[C@]2(C)O[C@@H]12	33.3					
CC(C)=C1C(=O)C[C@@]2(C)C/C=C(\C)CC[C@@H](OO)/C(C)=C/C[C@H]12 (relative stereo)	36.4				≤ 50	inactive
CC(C)=C1C(=O)C[C@@]2(C)C/C=C(\C)CCC(=O)[C@H](C)CC[C@H]12	13.2	inactive	inactive	inactive	≤ 50	inactive
C=C1CC/C=C(\C)CC[C@@H]2C(=C(C)C)C(=O)C[C@@]2(C)C[C@@H]1O	36.4					
CC(C)=C1C(=O)C[C@@]2(C)C/C=C(\C)CC[C@@H]3O[C@@]3(C)CC[C@H]12	23.2	inactive	inactive		≤ 50	
C/C1=C/C[C@]2(C)C(=O)C=C(C(C)C)[C@H]2C/C=C(\C)[C@H](OO)CC1 (relative stereo)	9.4				≤ 50	inactive
C/C1=C/C[C@]2(C)CC(=O)C(C(C)C)[C@H]2C/C=C(\C)[C@H](OO)CC1 (relative stereo)	40.9					
C/C1=C\C[C@]2(C)CC=C(C(C)(C)O)[C@H]2CC/C(C)=C/CC1 [PALOMINOL]	31.2				≤ 50	inactive
C=C1CC/C=C(\C)CC[C@@H]2C(=C(C)C)C(=O)C[C@@]2(C)C[C@@H]1OC(C)=O (relative stereo)	20.3				≤ 50	
C=C1CC[C@@H]2O[C@@]2(C)CC[C@@H]2C(=C(C)C)C(=O)C[C@@]2(C)C[C@@H]1OC(C)=O	36.1					
C/C1=C\C[C@]2(C)C(=O)C=C(C(C)C)[C@H]2CC[C@]2(C)O[C@H]2CC1	43					
CC1=CC[C@@H](O)[C@]2(C)CC[C@@H]3C(=C(C)C)C(=O)C[C@@]3(C)C[C@@H]12	59.6				≤ 50	
C/C1=C/C[C@]2(C)C(=O)C=C(C(C)C)[C@H]2CC[C@@]2(C)O[C@@H]2CC1	≥ 100				≤ 50	
C=C1CC[C@@H](O)[C@]2(C)CC[C@@H]3C(=C(C)C)C(=O)C[C@@]3(C)C[C@@H]12					≤ 50	
CC(=O)OC/C1=C\C[C@]2(C)CC(=O)C(=C(C)C)[C@H]2CC[C@]2(C)O[C@H]2CC1	30.6					
C=C1CCC(=O)[C@@H](C)CC[C@@H]2C(=C(C)C)C(=O)C[C@@]2(C)C[C@@H]1OC(C)=O	50					

— ChEMBL document CHEMBL1158572, “Dolabellane-type diterpenoids with antiprotozoan activity from a southwestern Caribbean gorgonian octocoral of the genus Eunicea” (J Nat Prod, 2010)
